# Columns and labels:
# M14 = experiment: Cytotoxicity against human M14 cells assessed as cell growth at 0.05 uM by SRB assay; type: functional; conditions: read-out: Activity
# NCI-H23 = experiment: Cytotoxicity against human NCI-H23 cells by SRB assay; type: functional
# Procedure, shortened: (§1)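 NCI-60 panel screen; 5-dose testing giving GI50 per cell line, plus a single 10 µM one-dose test. Method details not given beyond the NCI screen.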
# [1] = Cytotoxicity against human NCI-ADR-RES cells assessed as cell growth at 50 uM by SRB assay; type: functional; conditions: read-out: Activity
# HCT-15 [2] = experiment: Cytotoxicity against human HCT15 cells assessed as cell growth at 5 uM by SRB assay; type: functional; conditions: read-out: Activity
# Procedure, shortened: (§2)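 Measured in the NCI-60 human tumour cell line panel using five-dose testing. Growth was recorded at each dose for each cell line, and a GI50 was derived for each line.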
# ACHN = experiment: Cytotoxicity against human ACHN cells assessed as cell growth at 5 uM by SRB assay; type: functional; conditions: read-out: Activity
# SK-MEL-2 [3] = experiment: Cytotoxicity against human SK-MEL-2 cells assessed as cell growth at 0.005 uM by SRB assay; type: functional; conditions: read-out: Activity
# NCI-H322M = experiment: Cytotoxicity against human NCI-H322M cells assessed as cell growth at 50 uM by SRB assay; type: functional; conditions: read-out: Activity
# COLO 205 = experiment: Cytotoxicity against human COLO205 cells assessed as cell growth at 0.005 uM by SRB assay; type: functional; conditions: read-out: Activity
# SF-268 = experiment: Cytotoxicity against human SF268 cells assessed as cell growth at 50 uM by SRB assay; type: functional; conditions: read-out: Activity
# A549 [4] = experiment: Cytotoxicity against human A549/ATCC cells assessed as cell growth at 0.005 uM by SRB assay; type: functional; conditions: read-out: Activity
# [5] = Cytotoxicity against etoposide-resistant human K/VP.5 cells assessed as cell growth inhibition after 72 hrs by MTS assay; type: functional, cell-based; conditions: K/VP.5, 72 h
# Procedure, shortened: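 K/VP.5 cells are a K562-derived subline, 26-fold etoposide-resistant, with decreased topoisomerase IIα mRNA and protein. Cells were grown in suspension in αMEM with 10% fetal calf serum. Drugs were given from DMSO stocks, with final DMSO typically 0.4% or less. Read-out was MTS absorbance after 72 h. Typically nine concentrations were run in duplicate on two days. IC50 came from a four-parameter logistic fit.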
# HOP-92 = experiment: Cytotoxicity against human HOP92 cells assessed as cell growth at 50 uM by SRB assay; type: functional; conditions: read-out: Activity; procedure, shortened: as §2
# [6] = Cytotoxicity against human Hs578T cells assessed as cell growth at 0.5 uM by SRB assay; type: functional; conditions: Hs-578T, read-out: Activity; procedure, shortened: as §2
# MDA-MB-435 = experiment: Cytotoxicity against human MDA-MB-435 cells assessed as cell growth at 50 uM by SRB assay; type: functional; conditions: read-out: Activity
# HCT-15 [7] = experiment: Cytotoxicity against human HCT15 cells assessed as cell growth at 0.5 uM by SRB assay; type: functional; conditions: read-out: Activity; procedure, shortened: as §2
# HCT-15 [8] = experiment: Cytotoxicity against human HCT15 cells assessed as cell growth at 0.05 uM by SRB assay; type: functional; conditions: read-out: Activity; procedure, shortened: as §2
# HCC 2998 = experiment: Cytotoxicity against human HCC2998 cells assessed as cell growth at 0.5 uM by SRB assay; type: functional; conditions: read-out: Activity; procedure, shortened: as §2
# HOP-62 [9] = experiment: Cytotoxicity against human HOP62 cells by SRB assay; type: functional; procedure, shortened: as §2
# SK-MEL-2 [10] = experiment: Cytotoxicity against human SK-MEL-2 cells assessed as cell growth at 50 uM by SRB assay; type: functional; conditions: read-out: Activity
# OVCAR-8 = experiment: Cytotoxicity against human OVCAR8 cells by SRB assay; type: functional; procedure, shortened: as §1
# CAKI-1 [11] = experiment: Cytotoxicity against human Caki1 cells assessed as cell growth at 5 uM by SRB assay; type: functional; conditions: read-out: Activity
# HCT-116 = experiment: Cytotoxicity against human HCT116 cells assessed as cell growth at 5 uM by SRB assay; type: functional; conditions: read-out: Activity; procedure, shortened: as §2
# SW-620 = experiment: Cytotoxicity against human SW620 cells assessed as cell growth at 5 uM by SRB assay; type: functional; conditions: read-out: Activity
# UO-31 [12] = experiment: Cytotoxicity against human UO31 cells assessed as cell growth at 0.5 uM by SRB assay; type: functional; conditions: read-out: Activity
# UACC-257 = experiment: Cytotoxicity against human UACC257 cells assessed as cell growth at 0.05 uM by SRB assay; type: functional; conditions: read-out: Activity
# U-251 = experiment: Cytotoxicity against human U251 cells assessed as cell growth at 0.5 uM by SRB assay; type: functional; conditions: read-out: Activity
# IGROV-1 = experiment: Cytotoxicity against human IGROV1 cells assessed as cell growth at 0.05 uM by SRB assay; type: functional; conditions: read-out: Activity; procedure, shortened: as §2
# UACC-62 = experiment: Cytotoxicity against human UACC62 cells assessed as cell growth at 0.005 uM by SRB assay; type: functional; conditions: read-out: Activity
# MCF7 = experiment: Cytotoxicity against human MCF7 cells assessed as cell growth at 5 uM by SRB assay; type: functional; conditions: read-out: Activity
# T47D [13] = experiment: Cytotoxicity against human T47D cells assessed as cell growth at 0.5 uM by SRB assay; type: functional; conditions: read-out: Activity
# UO-31 [14] = experiment: Cytotoxicity against human UO31 cells assessed as cell growth at 5 uM by SRB assay; type: functional; conditions: read-out: Activity
# CAKI-1 [15] = experiment: Cytotoxicity against human Caki1 cells assessed as cell growth at 0.005 uM by SRB assay; type: functional; conditions: read-out: Activity
# SK-OV-3 = experiment: Cytotoxicity against human SKOV3 cells by SRB assay; type: functional; procedure, shortened: as §1
# T47D [16] = experiment: Cytotoxicity against human T47D cells by SRB assay; type: functional; procedure, shortened: as §1
# A498 = experiment: Cytotoxicity against human A498 cells assessed as cell growth at 0.5 uM by SRB assay; type: functional; conditions: read-out: Activity
# A549 [17] = experiment: Cytotoxicity against human A549/ATCC cells by SRB assay; type: functional
# CAKI-1 [18] = experiment: Cytotoxicity against human Caki1 cells assessed as cell growth at 0.05 uM by SRB assay; type: functional; conditions: read-out: Activity
# SR = experiment: Cytotoxicity against human SR cells assessed as cell growth at 0.005 uM by SRB assay; type: functional; conditions: read-out: Activity
# UO-31 [19] = experiment: Cytotoxicity against human UO31 cells assessed as cell growth at 0.05 uM by SRB assay; type: functional; conditions: read-out: Activity
# HOP-62 [20] = experiment: Cytotoxicity against human HOP62 cells assessed as cell growth at 5 uM by SRB assay; type: functional; conditions: read-out: Activity; procedure, shortened: as §2
# BT-549 = experiment: Cytotoxicity against human BT549 cells assessed as cell growth at 0.005 uM by SRB assay; type: functional; conditions: read-out: Activity
# [21] = read-out: LC50 (the source's name)
# [22] = read-out: pLC50 (the source's name) (converted)
compound,measurement,setting,value
COc1cc([C@@H]2c3cc4c(cc3[C@@H](NC(=O)CN3CCN(CCCCCCCCCCN5CCN(CC(=O)N[C@@H]6c7cc8c(cc7[C@@H](c7cc(OC)c(O)c(OC)c7)[C@H]7C(=O)OC[C@@H]76)OCO8)CC5)CC3)[C@H]3COC(=O)[C@H]23)OCO4)cc(OC)c1O,growth at 0.05 µM,M14,94%
same,GI50,NCI-H23; read-out: GI50,0.181 µM
same,CC50,NCI-H23; [21],9.3 µM
same,TGI,NCI-H23; read-out: TGI,1.32 µM
same,GI50,NCI-H23; read-out: pGI50 (converted),0.182 µM
same,CC50,NCI-H23; [22],9.33 µM
same,TGI,NCI-H23; read-out: pTGI (converted),1.32 µM
same,growth at 50 µM,[1],23%
same,growth at 5 µM,HCT-15 [2],-69%
same,growth at 5 µM,ACHN,-77%
same,growth at 0.005 µM,SK-MEL-2 [3],99%
same,growth at 50 µM,NCI-H322M,-23%
same,growth at 0.005 µM,COLO 205,90%
same,growth at 50 µM,SF-268,-40%
same,growth at 0.005 µM,A549 [4],74%
same,IC50,[5],0.114 µM
same,growth at 50 µM,HOP-92,-46%
same,growth at 0.5 µM,[6],77%
same,growth at 50 µM,MDA-MB-435,-40%
same,growth at 0.5 µM,HCT-15 [7],45%
same,growth at 0.05 µM,HCT-15 [8],80%
same,growth at 0.5 µM,HCC 2998,61%
same,GI50,HOP-62 [9]; read-out: GI50,0.0438 µM
same,TGI,HOP-62 [9]; read-out: TGI,0.863 µM
same,GI50,HOP-62 [9]; read-out: pGI50 (converted),0.0437 µM
same,TGI,HOP-62 [9]; read-out: pTGI (converted),0.871 µM
same,growth at 50 µM,SK-MEL-2 [10],-59%
same,GI50,OVCAR-8; read-out: GI50,0.514 µM
same,CC50,OVCAR-8; [21],> 50 µM
same,TGI,OVCAR-8; read-out: TGI,2.2 µM
same,GI50,OVCAR-8; read-out: pGI50 (converted),0.513 µM
same,CC50,OVCAR-8; [22],> 50.1 µM
same,TGI,OVCAR-8; read-out: pTGI (converted),2.19 µM
same,growth at 5 µM,CAKI-1 [11],28%
same,growth at 5 µM,HCT-116,-15%
same,growth at 5 µM,SW-620,-63%
same,growth at 0.5 µM,UO-31 [12],76%
same,growth at 0.05 µM,UACC-257,97%
same,growth at 0.5 µM,U-251,51%
same,growth at 0.05 µM,IGROV-1,83%
same,growth at 0.005 µM,UACC-62,91%
same,growth at 5 µM,MCF7,18%
same,growth at 0.5 µM,T47D [13],49%
same,growth at 5 µM,UO-31 [14],-13%
same,growth at 0.005 µM,CAKI-1 [15],93%
same,GI50,SK-OV-3; read-out: GI50,0.557 µM
same,CC50,SK-OV-3; [21],16.5 µM
same,TGI,SK-OV-3; read-out: TGI,5.43 µM
same,GI50,SK-OV-3; read-out: pGI50 (converted),0.562 µM
same,CC50,SK-OV-3; [22],16.6 µM
same,TGI,SK-OV-3; read-out: pTGI (converted),5.37 µM
same,GI50,T47D [16]; read-out: GI50,0.463 µM
same,CC50,T47D [16]; [21],> 50 µM
same,TGI,T47D [16]; read-out: TGI,9.74 µM
same,GI50,T47D [16]; read-out: pGI50 (converted),0.468 µM
same,CC50,T47D [16]; [22],> 50.1 µM
same,TGI,T47D [16]; read-out: pTGI (converted),9.77 µM
same,growth at 0.5 µM,A498,51%
same,GI50,A549 [17]; read-out: GI50,0.0172 µM
same,CC50,A549 [17]; [21],> 50 µM
same,TGI,A549 [17]; read-out: TGI,0.883 µM
same,GI50,A549 [17]; read-out: pGI50 (converted),0.0174 µM
same,CC50,A549 [17]; [22],> 50.1 µM
same,TGI,A549 [17]; read-out: pTGI (converted),0.891 µM
same,growth at 0.05 µM,CAKI-1 [18],89%
same,growth at 0.005 µM,SR,98%
same,growth at 0.05 µM,UO-31 [19],85%
same,growth at 5 µM,HOP-62 [20],-73%
same,growth at 0.005 µM,BT-549,94%

# Reference: ChEMBL document CHEMBL3588757, “Structure-based design, synthesis and biological testing of piperazine-linked bis-epipodophyllotoxin etoposide analogs” (Bioorg Med Chem, 2015)
